Compound activity: PubChem, The Scripps Research Institute Molecular Screening Center
DNA FID counter: fluorescent intercalator displacement, NS3 helicase counter-screen. DNA fluorescent intercalator displacement, fluorescence. inhibition, % at 7.9 µM. 290,000 compounds, 0.17% hits; in the data active = inhibition above about 37%;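 note: 0% = vehicle and 100% = reference compound; higher means more ethidium bromide displaced from hairpin DNA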
VIM-2 inh: inhibitors of Pseudomonas aeruginosa VIM-2 metallo-beta-lactamase | inhibition, % at 5.6 µM | AID 1527 | purified VIM-2, nitrocefin hydrolysis, epi-absorbance fluorescence | 290,000 compounds, 0.89% hits;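 active = inhibition above the mean of all tested compounds plus 3 SD, cutoff set per screening run, cut at about 7.5% in these data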;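 note: red hydrolysis product quenches plate fluorescence so inhibitors raise well fluorescence; 0% = enzyme with DMSO and 100% = DMSO without enzyme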
HCV core dimer: HCV core protein dimerization inhibition; 300,000 compounds, 0.33% hits; AID 1899; TR-FRET GST/Flag-core106 dimerization, 1536-well; inhibition, % at 5 µM;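 active = inhibition above the mean of all tested compounds plus 3 SD, set per screening campaign, cut at about 45% in these data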
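System: GST/Flag-tagged HCV core106 proteins. Incubation: compound-protein-antibody incubation 4 h at 22.5 °C. Technique: HTRF with 340 nm excitation, 617/671 nm emission. Medium: KF-containing HEPES buffer, pH 7.45, DTT, CHAPS, BSA. Read-out: inhibition (%) from 671 over 617 nm ratio. Also added: Eu(K)-anti-GST 90 ng/mL plus XL665-anti-Flag 1 µg/mL.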
IMP-1 inh: inhibitors of Pseudomonas aeruginosa IMP-1 metallo-beta-lactamase. purified IMP-1, nitrocefin hydrolysis, epi-absorbance fluorescence. inhibition, % at 5.6 µM. 290,000 compounds, 0.45% hits;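 active = inhibition above the mean plus 3 SD of all compounds in the same screening run, cut at about 4.5% in these data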;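 note: 0% = IMP-1 with DMSO and 100% = DMSO wells lacking enzyme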
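system = purified recombinant IMP-1 beta-lactamase | amount = 0.2 nM IMP-1, as dispensed | medium = HEPES buffer pH 7.1 with ZnSO4 and Brij 35 | times = 25 °C, 15 min preincubation, 25 min reaction | detection = plate fluorescence quenching by hydrolysis product, ex 480/em 530 nm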
Starred values were filed as active, the others as inactive. The list is not random: actives were taken first. Their share in the collection is about 1.6%.

For O=C(O)CCC1c2cc3c4cc2OC2Oc5cc6c(cc51)C(CCC(=O)O)c1cc5c7cc1OC(O6)c1cc6cc(c1)Oc1cc(cc(C(=O)O)c1)Oc1cc8cc(c1)C(Oc1cc(c(cc1C5CCC(=O)O)C3CCC(=O)O)OC(O4)c1cc(cc(c1)Oc1cc(cc(C(=O)O)c1)O8)Oc1cc(cc(C(=O)O)c1)Oc1cc(cc2c1)Oc1cc(cc(C(=O)O)c1)O6)O7 (configuration not stated) the results were HCV core dimer 61*.
`O=c1[nH]c(-[n+]2ccccc2)c(/C=N/N=C(\[O-])c2ccccc2)s1` gave DNA FID counter -2, VIM-2 inh -2, HCV core dimer -2 and IMP-1 inh -1.
Screening O=C1c2c(O)cccc2Cc2cccc(O)c21 returned HCV core dimer 59*.
Cc1ccc(-n2nc3c(c2NC(=O)C2CC2)CS(=O)(=O)C3)cc1 was read as DNA FID counter -1, VIM-2 inh 0, HCV core dimer -7 and IMP-1 inh -2.
`O=C(CSc1c(Cl)cccc1Cl)NC1CCCc2ccccc21` (configuration not stated) gave DNA FID counter -11, VIM-2 inh 1, HCV core dimer 14 and IMP-1 inh 8.0*.
`Cc1ncc([N+](=O)[O-])n1CCOC(=O)c1cc(Cl)cc(Cl)c1N` gave DNA FID counter -17, VIM-2 inh 9.4*, HCV core dimer 25 and IMP-1 inh -2.
O=C(CN(Cc1ccc2c(c1)OCO2)C(=O)c1cnsn1)NC1CCCC1 was read as DNA FID counter -3, VIM-2 inh -3, HCV core dimer -9 and IMP-1 inh -3.
CC(C)Oc1ccc2c3c(c(=O)oc2c1)CCC3 was read as DNA FID counter -6, VIM-2 inh 8.6*, HCV core dimer 3 and IMP-1 inh -2.
Screening COc1ccc(Nc2cc(C)c3c(O)cccc3n2)cc1 returned DNA FID counter 14, VIM-2 inh 8.8*, HCV core dimer 1 and IMP-1 inh -1.
For CCCn1c2ccccc2c2cnn(CC(=O)N3CCN(C4CCCCC4)CC3)c(=O)c21 the results were DNA FID counter 7, VIM-2 inh 7.8*, HCV core dimer 16 and IMP-1 inh 1.
CC(=O)Nc1ccc2c(CSc3nncs3)cc(=O)oc2c1 was read as DNA FID counter -2, VIM-2 inh 3, HCV core dimer -1 and IMP-1 inh 5.4*.
`CCC(C)NC(=O)c1cn(CC)c2ccc(S(=O)(=O)N(C)C)cc2c1=O` (configuration not stated) gave DNA FID counter -16, VIM-2 inh -5, HCV core dimer 3 and IMP-1 inh -2.
For O=C(CCC(=O)NNC(=O)COc1ccc(Br)cc1Br)NCc1ccccc1 the results were DNA FID counter 2, VIM-2 inh -3, HCV core dimer 1 and IMP-1 inh 0.
Screening O=C(COc1ccc(Br)cc1)NCCNC(=O)c1ccncc1 returned DNA FID counter -8, VIM-2 inh -2, HCV core dimer 0 and IMP-1 inh -2.
`Clc1ccc(-c2nn3c(-c4ccccc4)nnc3s2)cc1` gave DNA FID counter -10, VIM-2 inh -3, HCV core dimer 12 and IMP-1 inh -2.
For Cc1ccc(C)c(NC(=O)COC(=O)Cc2ccsc2)c1 the results were DNA FID counter -17, VIM-2 inh -5, HCV core dimer -3 and IMP-1 inh -4.
`Cc1ccc(Cl)cc1NC(=O)C[n+]1ccc(Cc2ccc([N+](=O)[O-])cc2)cc1` gave DNA FID counter 40*, VIM-2 inh -2, HCV core dimer -2 and IMP-1 inh -2.
Screening CC(C)Sc1nc2ccccc2n2cnnc12 returned DNA FID counter -9, VIM-2 inh 11*, HCV core dimer -2 and IMP-1 inh -2.
COc1ccc(OC)c(-n2c(SCC(=O)N3CCc4ccccc43)nc3c(c2=O)SCC3)c1 was read as DNA FID counter -5, VIM-2 inh 1, HCV core dimer 34 and IMP-1 inh 0.
`CO/N=C/NC(=O)c1c(OC)ccnc1Oc1ccc(F)cc1` gave DNA FID counter 71*, VIM-2 inh 0, HCV core dimer -3 and IMP-1 inh -1.
O=C(Nc1cccc(-n2cccn2)c1)C1CCCN(Cc2cccc(F)c2F)C1 (configuration not stated) was read as DNA FID counter 6, VIM-2 inh -1, HCV core dimer -2 and IMP-1 inh 0.
`c1coc(CN(Cc2ccco2)c2ncnc3c2oc2ccccc23)c1` gave DNA FID counter -13, VIM-2 inh 0, HCV core dimer 3 and IMP-1 inh 4.7*.
